Screening results deposited in PubChem by several laboratories.
NR2E3 ag-1 = human photoreceptor-specific nuclear receptor agonism. CHO-S Gal4-NCOR/VP16-NR2E3 two-hybrid, luciferase. inhibition of corepressor binding, % at 3.98 µM. 360,000 compounds, 0.35% hits. AID 602229;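 active = inhibition above the mean of all tested compounds plus 3 SD, cut at about 70% in these data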;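 note: 0% = DMSO with NR2E3 transfected cells and 100% = cells lacking NR2E3 construct; higher means lower luciferase signal from less NR2E3 corepressor binding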
Target sequence (Q9Y5X4 whole entry, looked up, the tested form may be a part): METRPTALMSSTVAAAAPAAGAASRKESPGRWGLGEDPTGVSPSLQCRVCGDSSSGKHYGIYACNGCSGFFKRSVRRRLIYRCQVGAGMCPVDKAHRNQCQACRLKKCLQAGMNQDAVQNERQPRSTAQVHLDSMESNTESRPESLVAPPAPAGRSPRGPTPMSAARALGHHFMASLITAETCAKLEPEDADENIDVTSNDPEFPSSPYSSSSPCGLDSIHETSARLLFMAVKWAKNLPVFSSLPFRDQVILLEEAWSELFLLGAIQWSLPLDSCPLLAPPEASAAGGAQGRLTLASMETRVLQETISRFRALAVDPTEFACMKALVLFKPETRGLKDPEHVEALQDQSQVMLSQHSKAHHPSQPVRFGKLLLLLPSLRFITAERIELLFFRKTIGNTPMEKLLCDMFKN
NR1D1 modulator = modulates human Rev-erb alpha binding to DNA. P20393. Rev-erbα–FITC-DNA binding, fluorescence polarization, 90 min. activity, % at 10 µM. 370,000 compounds, 0.79% hits. AID 1259318;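 active = activity above about 14%, limit read from the data; passing the limit was not always enough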;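 note: 0% = DMSO wells with 35 nM protein and 100% = DMSO wells with 750 nM protein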
Neddylation inh = blocks human cullin neddylation. calls only at 25 µM. P61081+Q13564. 360,000 compounds, 0.58% hits. AID 651699. TR-FRET cullin neddylation, biochemical; in the data active = inhibition above about 36%
PG9 binder = PG9 antibody binding by small molecule. TR-FRET gp120-PG9 antibody binding. inhibition, % at 6.7 µM. 360,000 compounds, 0.43% hits; in the data active = inhibition above about 8.5%
NR2E3 ag-2 = NR2E3 (human) agonism. Q9Y5X4. GST-NR2E3/biotin-RetCOR TR-FRET, 1536-well. AID 2300. 320,000 compounds, 0.12% hits. inhibition of corepressor binding, % at 4.78 µM;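 active = percent inhibition above the cutoff of mean plus 3 SD of all tested compounds, set per screening campaign, cut at about 20% in these data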;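 note: 0% = DMSO wells and 100% = biotin wells as full block of FRET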
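Material: NR2E3–RetCOR corepressor complex / Amount: 1.35 nM GST-NR2E3 / Medium: Tris pH 7.5 / Compound: single nominal compound dose of 4.8 µM / Incubation: 5 h at 4 °C / Technique: TR-FRET, Eu(K)-anti-GST donor, streptavidin-D2 acceptor, ex 340, em 617/671 nm / Read-out basis: percent loss of FRET ratio relative to control wells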
PG9 bind confirm = confirmation of small molecules binding HIV-1 gp120 antibody PG9. shares compounds with PG9 binder. TR-FRET PG9 antibody binding, biochemical. inhibition, % at 6.7 µM. 1,500 compounds, 90% hits. AID 651571; in the data active = inhibition above about 9%
PGV04 Ab binding = binds control antibody PGV04 in PG9 binder counter-screen; TR-FRET PGV04 antibody-gp120 binding, biochemical; shares compounds with PG9 binder; inhibition, % at 6.7 µM; 1,500 compounds, 95% hits; in the data active = inhibition above about 9.5%
The depositor's hits bear a star; i = inactive; x = no result given. Only some compounds are listed: those with a hit (about 2% of all), similar ones and a draw of the others.

SMILES	NR2E3 ag-1	NR1D1 modulator	Neddylation inh	PG9 binder	NR2E3 ag-2	PG9 bind confirm	PGV04 Ab binding
COc1ccc(-n2c(-c3ccc(Cl)cc3)c[n+]3c2CCc2ccccc2-3)cc1	-2	2	i	-3	3	x	x
COC(=O)c1cc2sc(Cl)cc2n1CC(=O)NCCC(C)C	-9	14	i	11*	-1	20*	24*
C=CCN1C=C2C(=O)C(C)(OC(=O)c3ccc(OC)cc3)C(=O)C(c3ccco3)=C2C=C1CCCC (centres undefined)	9	-4	i	9.7*	14	16*	20*
S=c1[nH]ccc2ccccc12	-32	-5	i	11*	x	4	11*
COc1ccc(/C=C2\SC(=O)N(CC(=O)Nc3ccc(F)cc3)C2=O)cc1O	-1	8	i	-2	6	x	x
COC(=O)c1cc(-c2ccc(OC)c(OC)c2)c2c(=O)[nH]c(=O)n(C)c2n1	10	7	x	21*	4	21*	29*
CC(=O)c1c(C)[nH]c(C(=O)Nc2ccc(C)cc2Br)c1C	-138	0	i	10*	1	8	11*
CCOC(=O)c1cc2sccc2n1CC(=O)Nc1ccc(OC)cc1	9	7	i	12*	-1	16*	31*
COc1ccccc1-c1c(C(F)(F)F)oc2cc(OS(C)(=O)=O)ccc2c1=O	-2	-8	i	0	4	x	x
CCCc1cc(=O)[nH]c(SC/C=C/c2ccccc2)n1	16	0	i	-2	1	x	x
CN(C)C(=O)CSc1nc2ccccc2c(=O)[nH]1	-8	-5	i	-2	-1	x	x
COc1cc(F)ccc1-c1csc(C(NC(C)=O)c2ccc(F)c(F)c2)n1 (centres undefined)	-13	2	i	0	x	x	x
COc1ccc(OC)c(CN2C(=O)c3ccccc3C2c2nnnn2-c2c(C)cccc2C)c1 (centres undefined)	-10	-1	i	-1	x	x	x
COc1cccc(NC(=O)CSc2nc3scc(C)c3c(=O)[nH]2)c1	-14	8	i	26*	3	29*	43*
Cc1sc2ncnc(N3CCCCC3)c2c1C	-12	-6	i	1	1	x	x
O=C1C(=O)N(CCN2CCOCC2)C(c2ccccc2)/C1=C(\O)c1ccc2c(c1)OCCO2 (centres undefined)	-12	-6	i	15*	11	21*	23*
Cc1nnc2c(NCCc3ccccc3)nc3ccccc3n12	-27	18	i	11*	4	49*	62*
CCOc1cccc2cc(C(=O)NC(C)c3ccccc3)c(=N)oc12 (centres undefined)	-11	1	i	9.0*	1	9.2*	15*
O=C(Nc1cc(F)cc(F)c1)c1sc(Cl)nc1-c1ccccc1	-3	19	i	9.6*	-3	14*	42*
Cc1ccc(Cn2cc(S(=O)(=O)c3ccc(Cl)cc3)c(=O)c3cc(F)ccc32)cc1	-9	0	i	8.7*	4	12*	21*
N#C/C(=C\c1ccc(-c2ccccc2C(=O)O)o1)c1nc2ccccc2[nH]1	12	13	i	-24	-11	x	x
CCOc1ccc(N2CC(NC(=O)c3ccc4ccccc4c3)CC2=O)cc1 (centres undefined)	-23	16	i	12*	-2	12*	23*
CCOCCn1c(COc2ccc(C)cc2)nc2ccccc21	-67	0	i	-1	0	x	x
Cc1cc(N=Cc2c(O)ccc3cc(Br)ccc23)no1	9	1	i	9.1*	16	7	10*
Cc1ccc(NC(=O)Cn2cc(S(=O)(=O)c3ccc(F)cc3)c(=O)c3cc(F)ccc32)cc1	15	10	i	24*	3	38*	44*
SMILES	NR2E3 ag-1	NR1D1 modulator	Neddylation inh	PG9 binder	NR2E3 ag-2	PG9 bind confirm	PGV04 Ab binding
CCCCNS(=O)(=O)c1ccc2nc(-c3cccnc3)cc(C(=O)NCCCOC)c2c1	9	0	i	11*	-2	13*	15*
CNc1nn(-c2cccc(Cl)c2)nc1N	-75	1	i	21*	-3	21*	27*
O=C(Nc1ccc(N2C(=O)C3CCCCC3C2=O)cc1Cl)c1cccs1 (centres undefined)	-23	8	i	18*	-2	30*	46*
O=C(c1ccc(N2CCCCC2)c([N+](=O)[O-])c1)N1CCN(S(=O)(=O)c2ccccc2)CC1	15	4	i	-2	1	x	x
Cc1cccc(/C=C(\c2nc3ccccc3[nH]2)S(=O)(=O)c2ccccc2)c1	43	-1	i	-1	x	x	x
CN(CC#Cc1ccccc1)C(N)=NC(=O)/C=C/c1cccc(C(F)(F)F)c1	x	-2	x	x	x	x	x
COc1ccccc1NC(C)=O	1	-3	i	12*	-2	6	8
C[C@H](CO)N1C[C@H](C)[C@@H](CN(C)Cc2ccccc2)Oc2c(NS(=O)(=O)c3ccc(F)cc3)cccc2C1=O	-39	-5	i	11*	x	31*	47*
COc1ccc(CN2C(=O)C(C)Nc3ncnc(N4CCc5ccccc5C4)c32)cc1 (centres undefined)	-32	4	i	-2	x	x	x
CCOc1cc(C2C(C#N)=C(N)SC(N)=C2C#N)ccc1OCCN1CCOCC1	13	5	i	13*	4	15*	21*
COC(=O)[C@]12C[C@H](CC(=O)N3CCOCC3)C(=O)N(CCC3=CCCCC3)C1=C[C@H](COCc1ccccc1)O[C@@H]2C	x	4	x	1	x	x	x
CC(C)(C)NS(=O)(=O)c1ccc2nc(NC(=O)c3ccc(N4C(=O)CCC4=O)cc3)sc2c1	-34	10	i	48*	19	46*	64*
CCOC(=O)CN1C(=O)[C@]2(OCCC=C[C@H]2C)c2cc(OC)ccc21	x	-6	x	0	x	x	x
O=C(COC(=O)c1ccccc1NC(=O)c1ccco1)Nc1ccc2c(c1)OCO2	4	-1	i	11*	0	9.2*	12*
CC(C)Cc1nc2oc3c(N4CCN(CCO)CC4)ncnc3c2c2c1CCCC2	-13	-6	i	-1	2	x	x
Cc1ccc(C(=O)C2=C(O)C(=O)N(Cc3cccnc3)C2c2ccc(Cl)cc2)o1 (centres undefined)	7	-1	i	19*	18	27*	36*
CC(C)(C)c1ccc(C(=O)Nc2ccc(Cl)cc2)cc1	-82	-4	i	8.6*	4	16*	18*
C[C@@H]1ON(C)[C@H]2C[C@H]3c4[nH]c5c(-c6ccccc6F)cccc5c4CCN3C[C@@H]12	x	-1	x	x	x	x	x
Cc1ccc(C2/C(=C(\O)c3ccc4c(c3)OCCO4)C(=O)C(=O)N2CC2CCCO2)cc1 (centres undefined)	5	8	i	9.7*	x	20*	22*
COC(=O)c1cc2oc3ccccc3c2n1CC(=O)N1CCCc2ccccc21	1	9	i	12*	4	12*	20*
COc1cc(NC(=O)c2cc3ccccc3o2)c(OC)cc1Br	-36	20	i	1	-3	x	x
